# This is a sample that favours compounds with a hit; in the whole collection about 2.5% have one here.
# TRPC4 PAM: positive allosteric modulators of TRPC4, primary screen, cell-based, mouse TRPC4beta, HEK293 mu-opioid, Fluo-4 calcium; Short transient receptor potential channel 4 (Mus musculus), Q9QUQ5; DAMGO EC20, Fluo-4 Ca2+ flux; hits give high values; B-score at 10 µM; hit rate 0.42% among 310,000; AID 2227, 2009;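 active = B-score of calcium response area above 5 SD of library B-scores, with initial fluorescence ratio within 5 SD of library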;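 also: B-score of integrated fluorescence ratio over time as area under calcium response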
# Target sequence (Q9QUQ5 whole entry, looked up): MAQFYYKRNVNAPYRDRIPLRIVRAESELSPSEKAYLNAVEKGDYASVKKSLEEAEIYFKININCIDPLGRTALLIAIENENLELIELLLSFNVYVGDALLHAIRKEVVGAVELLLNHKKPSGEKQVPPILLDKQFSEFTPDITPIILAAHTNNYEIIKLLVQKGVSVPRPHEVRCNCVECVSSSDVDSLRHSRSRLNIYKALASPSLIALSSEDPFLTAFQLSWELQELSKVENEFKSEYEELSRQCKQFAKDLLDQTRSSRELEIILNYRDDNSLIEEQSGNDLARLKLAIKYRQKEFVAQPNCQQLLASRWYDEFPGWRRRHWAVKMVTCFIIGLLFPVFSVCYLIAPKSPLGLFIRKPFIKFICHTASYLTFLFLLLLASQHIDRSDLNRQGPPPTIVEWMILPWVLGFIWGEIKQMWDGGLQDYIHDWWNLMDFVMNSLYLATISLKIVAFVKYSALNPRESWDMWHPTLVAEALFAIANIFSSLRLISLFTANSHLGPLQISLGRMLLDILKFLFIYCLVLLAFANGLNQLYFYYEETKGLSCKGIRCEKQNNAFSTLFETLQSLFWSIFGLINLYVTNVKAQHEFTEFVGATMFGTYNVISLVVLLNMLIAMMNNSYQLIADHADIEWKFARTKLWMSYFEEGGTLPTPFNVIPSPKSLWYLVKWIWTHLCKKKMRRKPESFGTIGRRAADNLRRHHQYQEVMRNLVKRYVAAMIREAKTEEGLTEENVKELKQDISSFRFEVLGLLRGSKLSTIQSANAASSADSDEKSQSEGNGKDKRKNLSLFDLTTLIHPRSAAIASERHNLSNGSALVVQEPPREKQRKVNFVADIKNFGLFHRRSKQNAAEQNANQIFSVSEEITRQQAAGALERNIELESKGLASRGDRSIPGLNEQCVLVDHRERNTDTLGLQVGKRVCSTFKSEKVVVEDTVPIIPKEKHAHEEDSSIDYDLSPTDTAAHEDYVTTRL
# TRPC6 act: mouse TRPC6 channel activators, primary screen, cell-based, HEK293, membrane potential dye; Short transient receptor potential channel 6 (Mus musculus), Q61143; HEK293-TRPC6 membrane potential dye fluorescence; hits give high values; B-score at 10 µM; hit rate 0.13% among 310,000;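 active = B-score of the integrated fluorescence ratio above library mean plus 3 SD, and starting fluorescence ratio within library mean plus 5 SD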;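 also: higher score means more depolarization so channel activation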
# Platelet DG rel: inhibitors of platelet dense granule secretion, primary screen, cell-based, MLPCN, human platelets; human platelet-rich plasma, SFLLRN dense granule ATP release, luminescence; inhibition, %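 (compounds screened at 7.5 µM in platelet-rich plasma)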; hit rate 0.22% among 300,000; AID 1663, 2009;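 active = mean replicate score, as percent of positive control, at or above 50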
# TRPC4 agonist: activators of mouse TRPC4 channel, primary screen, Fluo4 calcium, HEK293 TRPC4beta/mu-opioid cells | Short transient receptor potential channel 4 (Mus musculus), Q9QUQ5 | Fluo4 calcium fluorescence; hits give high values | B-score at 10 µM | hit rate 0.49% among 310,000;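 active = B-score above 5 SD of library B-scores, and initial fluorescence ratio not above library mean plus 5 SD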;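 also: positive B-score marks a calcium rise read as TRPC4 activation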
#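 Technique: kinetic Fluo4 calcium fluorescence; Test system: TRPC4beta and mu-opioid receptor HEK293 stable cells; Measure: B-scored integrated calcium fluorescence ratio; Benchmarks: low control buffer alone, high control maximal DAMGO; Schedule: 45 min room-temperature Fluo4 loading, 110 s read.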
# TRPC4 block: inhibitors of mouse TRPC4 channel, primary screen, Fluo4 calcium, HEK293 TRPC4beta/mu-opioid cells; Short transient receptor potential channel 4 (Mus musculus), Q9QUQ5; DAMGO-evoked Fluo4 calcium flux; hits give low values; B-score at 10 µM; hit rate 0.39% among 300,000;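 active = B-score over 3 SD under the library average, no early fluorescence shift, positive overall ratio signal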
#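 material = TRPC4beta/mu-opioid receptor HEK293 cell line | probe or stimulus = sequential submaximal and maximal DAMGO stimulation | compound dosing = one concentration per compound | measured by = Fluo4 Ca2+ flux fluorescence | evaluation = integrated fluorescence ratio relative to baseline, converted to per-well B score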
# TRPC6 inhibitor: mouse TRPC6 channel inhibitors, primary screen, cell-based, HEK293, membrane potential dye; Short transient receptor potential channel 6 (Mus musculus), Q61143; ACh-evoked depolarization; hits give low values; B-score at 10 µM; hit rate 1.1% among 310,000; AID 2553, 2010;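 active = B-score under library mean minus 3 SD, initial fluorescence not abnormally high, positive integrated signal ratio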;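 also: B-score derived from integrated fluorescence ratio over the kinetic read; more negative B-score means stronger inhibition of depolarization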
# TRPC4 spec 2: second check of whether TRPC6 inhibitors also affect mouse TRPC4; HEK293 TRPC4/MOR, membrane potential dye fluorescence; channel activated by saturating DAMGO dose; inhibition, % at 10 µM; shares compounds with TRPC6 inhibitor; hit rate 42% among 920;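 active = compounds whose fluorescence signal differed from control wells by over 3 SD, either direction, in both duplicate plates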
# TRPC4 spec: mouse TRPC4 modulation by TRPC6 hits, confirmation, selectivity assay for TRPC6 inhibitor project, cell-based, HEK293 TRPC4/mu-opioid, membrane potential dye | hit rate 61% among 920 | activity change, negative = inhibition, % at 10 µM | shares compounds with TRPC6 inhibitor | AID 2777, 2010 | membrane potential fluorescence;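 active = rise or fall in signal beyond 3 SD of buffer-only wells in both replicate plates, either sign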;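 also: integrated kinetic ratio of fluorescence range over baseline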
# HEK293 MPD ctr 2-1: nonspecific membrane potential effects, parental HEK293, confirmation, counter-screen for TRPC6 inhibitor project, cell-based, second counter screen. shares compounds with TRPC6 inhibitor. parental HEK293 membrane potential dye fluorescence; maximal acetylcholine challenge after compound addition. signal change vs control, % at 10 µM. hit rate 31% among 920. AID 2779, 2010;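 active = membrane potential signal moving either way by over 3 SD of the maximum-effect control, in both duplicate plates, meaning non-specific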
# HEK293 MPD ctr-1: membrane potential modulation in parental HEK293, confirmation, counter-screen for TRPC6 inhibitor project, cell-based | shares compounds with TRPC6 inhibitor | parental HEK293 membrane potential dye fluorescence | membrane potential signal change, % at 10 µM | hit rate 60% among 920 | AID 2780, 2010;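 active = membrane potential signal shifting up or down by more than 3 SD of buffer-only wells, on both duplicate plates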
# HEK293 MPD ctr-2: parental HEK293 membrane potential modulation, confirmation, counter-screen for TRPC6 modulator project, cell-based; shares compounds with TRPC6 inhibitor; membrane potential dye fluorescence; membrane potential signal change, % at 10 µM; hit rate 51% among 2,400; AID 488924, 2010;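 active = membrane potential signal moves up or down beyond 5 SD from buffer-only wells, on both duplicate plates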
# HEK293 MPD ctr 2-2: second check of TRPC6 modulator effects in parental HEK293 cells; shares compounds with TRPC6 inhibitor; membrane potential dye fluorescence; after compound, maximal acetylcholine stimulation; inhibition, % at 10 µM; hit rate 14% among 2,400; AID 488926;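 active = membrane potential signal drops by more than 5 SD from the mean control signal, in both duplicate plates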;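 also: plate controls were acetylcholine ECmax control wells for no effect and buffer only wells for full effect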
# TRPC4 ctr mod: TRPC4 modulation by TRPC6 hit compounds, confirmation, selectivity assay for TRPC6 modulator project, cell-based, HEK293 TRPC4/mu-opioid, membrane potential dye, mouse. membrane potential fluorescence. percent change from control (negative = decrease, positive = increase), % at 10 µM. AID 488927, 2010. hit rate 69% among 2,400. shares compounds with TRPC6 inhibitor;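 active = membrane potential signal moved up or down beyond 5 SD of buffer control wells, in both duplicate plates, actives on both sides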;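 also: plate controls were assay buffer wells for no effect and DAMGO maximal-effect wells for full effect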
# TRPC4 ctr inh 2: mouse TRPC4 off-target activity of TRPC6 modulators, second screen; inhibition, % at 10 µM; AID 488928; HEK293 TRPC4/mu-opioid, membrane potential dye fluorescence; stimulated with maximal-effect DAMGO; hit rate 55% among 2,400; shares compounds with TRPC6 inhibitor;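 active = drop in membrane potential signal beyond 5 SD of the control wells in both duplicate plates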;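 also: TRPC4 counter screen for TRPC6 hits run under conditions tuned for TRPC6 not TRPC4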
# TRPC6 block conf: mouse TRPC6 channel inhibitors, confirmation, HEK293 cells, membrane potential dye, duplicate; inhibition, % at 10 µM; ACh-evoked depolarization; AID 488960, 2010; hit rate 43% among 3,300; shares compounds with TRPC6 inhibitor;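 active = fluorescence ratio falls more than 5 SD below the full-stimulation control mean, in both duplicate runs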;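 also: integrated fluorescence ratio of peak minus minimum over baseline after agonist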
# TRPC6 act conf: mouse TRPC6 channel activators, confirmation, HEK293 cells, membrane potential dye, duplicate; shares compounds with TRPC6 inhibitor; HEK293-TRPC6 membrane potential dye fluorescence, FDSS; activation, % at 10 µM; hit rate 11% among 2,800; AID 488961, 2010;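 active = ratio signal rise beyond 5 SD above unstimulated control wells' mean, seen in both duplicate runs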;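 also: plate controls were buffer EC0 wells for no effect and acetylcholine ECmax response for full effect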
# * = called active by the depositor; i = inactive; . = not tested or not shown.
SMILES,TRPC4 PAM,TRPC6 act,Platelet DG rel,TRPC4 agonist,TRPC4 block,TRPC6 inhibitor,HEK293 MPD ctr-2,HEK293 MPD ctr 2-2,TRPC4 ctr mod,TRPC4 ctr inh 2,TRPC6 block conf,TRPC6 act conf,others
Cc1cc(NCCN(C)C)n2nc(-c3cccs3)cc2n1,i,i,-11.3,i,i,-6.8*,-272.0%*,i,-52.0%*,48.5%*,i,i,
O=c1c2ccccc2nc(SCCN2CCCCC2)n1CCc1ccccc1,i,i,1.6,i,i,-7.85*,.,.,.,.,67.8%*,i,TRPC4 spec 2=41.5%*;TRPC4 spec=i;HEK293 MPD ctr 2-1=i;HEK293 MPD ctr-1=i
CCN1CCCc2cc(CN(CCN3CCOCC3)C(=O)Nc3ccc(C)c(C)c3)ccc21,i,i,-1.8,i,i,-5.02*,i,i,i,41.0%*,i,i,
O=C1OCCC1Sc1nnc(-c2cccnc2)n1-c1ccccc1F (stereo unspecified),i,i,5.9,i,i,-7.51*,.,.,.,.,i,i,TRPC4 spec 2=i;TRPC4 spec=i;HEK293 MPD ctr 2-1=i;HEK293 MPD ctr-1=i
Cc1cc(C)nc(NC2=NCC(=O)N2c2cc(Cl)cc(Cl)c2)n1,i,i,.,i,i,i,.,.,.,.,.,.,
O=C(CC1C(=O)NCCN1Cc1cccc(Oc2ccccc2)c1)NCCc1cscn1 (stereo unspecified),i,i,-3.4,i,i,i,.,.,.,.,.,.,
O=C1CC(C(=O)Nc2ccccc2)S/C(=N\NC(=O)c2ccccc2Cl)N1 (stereo unspecified),i,i,-10.0,i,i,i,.,.,.,.,.,.,
O=c1c2sccc2n(Cc2cc(=O)n3ccccc3n2)c(=O)n1-c1ccccc1,i,i,14.1,i,i,i,.,.,.,.,.,.,
CCOC(=O)c1c2n(c3c(NCc4ccccc4)ncnc13)CCCC2,i,i,4.5,i,i,-5.2*,-94.5%*,66.5%*,-15.5%*,45.5%*,54.5%*,i,
COc1ccc(C(CNc2nc(-c3cccnc3)nc3ccccc23)N(C)C)cc1 (stereo unspecified),i,i,0.1,188*,i,-7.55*,-277.0%*,i,-38.5%*,90.5%*,55.0%*,i,
Cc1ccc(S(=O)(=O)N(c2ccc(Br)cc2)C2C=CS(=O)(=O)C2)cc1 (stereo unspecified),i,i,-2.5,i,i,i,.,.,.,.,.,.,
Cc1cccc(CSc2nnc3c(n2)[nH]c2ccccc23)c1,i,i,12.2,i,i,i,.,.,.,.,.,.,
CCNC(=O)c1cc2c(=O)n3cccc(C)c3nc2n(Cc2ccc(C)cc2)c1=N,i,i,-0.1,i,i,-6.08*,-146.0%*,i,-28.0%*,40.0%*,i,i,
COc1cc2nc(NCCCN3CCN(C)CC3)n3nc(-c4ccccc4)nc3c2cc1OC,i,i,7.0,i,i,-6.6*,-75.0%*,i,i,63.0%*,i,i,
N=C1c2ccccc2CN1c1ccc(N2CCOCC2)c(S(=O)(=O)Nc2ccc(Cl)cc2)c1,i,i,1.2,i,i,-7.44*,.,.,.,.,i,i,TRPC4 spec 2=35.5%*;TRPC4 spec=-12.6%*;HEK293 MPD ctr 2-1=i;HEK293 MPD ctr-1=i
O=C(O)COc1ccc(/C=C/c2nc3ccc([N+](=O)[O-])cc3s2)cc1,i,i,-2.7,i,i,-8.5*,.,.,.,.,i,i,TRPC4 spec 2=i;TRPC4 spec=-30.2%*;HEK293 MPD ctr 2-1=i;HEK293 MPD ctr-1=-426.0%*
COC(=O)c1c(NC(=O)C(=O)NCC2CCCO2)sc2c1CC(C)(C)OC2 (stereo unspecified),i,i,-12.6,i,i,i,.,.,.,.,.,.,
Cc1cc(C)cc(-n2c(C)cc(/C=N/NC(=O)CSc3ncccn3)c2C)c1,i,i,-4.7,i,i,-9.89*,.,.,.,.,i,i,TRPC4 spec 2=i;TRPC4 spec=i;HEK293 MPD ctr 2-1=i;HEK293 MPD ctr-1=i
N/C(=N\OC(=O)c1ccccc1Cl)c1ccncc1,i,i,-0.8,i,i,i,.,.,.,.,.,.,
CN1CCN(c2nc(N3CCN(CCO)CC3)nc3ccccc23)CC1,i,i,.,i,i,-7.09*,-453.0%*,83.5%*,-71.5%*,72.0%*,79.5%*,i,
Cc1cc(N2CCOCC2)ccc1/C=C\[N+](=O)[O-],i,15*,5.1,i,i,i,260.5%*,i,32.5%*,i,i,79.0%*,
c1ccc2c(-c3nnc(SCc4cn5ccccc5n4)o3)c[nH]c2c1,i,i,-7.0,i,i,i,.,.,.,.,.,.,

# High-throughput results: PubChem BioAssay, several laboratories
